Assay results taken from ChEMBL document CHEMBL5712911, “A homogeneous bioluminescent immunoassay to probe cellular signaling pathway regulation” (Commun Biol, 2020).
Each block holds one compound with its values, some of them ahead of it. The source made the active and inactive calls. No cut-off for these calls is given here.

Legend:
[1] = test system: MCF7; test: Inhibition of IKK in human MCF7 cells assessed as reduction in IL-1beta-induced IkappaBalpha phosphorylation at serine 32 residue preincubated for 1 hr followed by IL-1beta-stimulation and measured after 10 mins by NanoBiT cell-based immunoassay; conditions: dose 10.0 µM, time 70.0 min
[2] = test system: Ramos; test: Inhibition of IKK in human Ramos cells assessed as reduction in TNFalpha-induced IkappaBalpha phosphorylation at serine 32 residue preincubated for 1 hr followed by TNFalpha-stimulation and measured after 10 mins by NanoBiT cell-based immunoassay; conditions: time 70.0 min
[3] = test system: MCF7; test: Inhibition of IKK in human MCF7 cells assessed as reduction in TNFalpha-induced IkappaBalpha phosphorylation at serine 32 residue at 10 uM preincubated for 1 hr followed by TNFalpha-stimulation and measured after 10 mins by NanoBiT cell-based immunoassay; conditions: time 70.0 min
[4] = test system: MCF7; test: Inhibition of IKK in human MCF7 cells assessed as reduction in TNFalpha-induced total IkappaBalpha expression at 10 uM preincubated for 1 hr followed by TNFalpha-stimulation and measured after 10 mins by NanoBiT cell-based immunoassay; conditions: time 70.0 min
[5] = test system: MCF7; test: Inhibition of IKK in human MCF7 cells assessed as reduction in IL-1beta-induced p65 phosphorylation at serine 536 residue preincubated for 1 hr followed by IL-1beta-stimulation and measured after 10 mins by NanoBiT cell-based immunoassay; conditions: time 70.0 min
[6] = test system: HeLa; test: Inhibition of IKK in human HeLa cells assessed as reduction in IL-1beta-induced IkappaBalpha phosphorylation at serine 32 residue preincubated for 1 hr followed by IL-1beta-stimulation and measured after 10 mins by NanoBiT cell-based immunoassay; conditions: time 70.0 min
[7] = test system: MCF7; test: Inhibition of IKK in human MCF7 cells assessed as reduction in TNFalpha-induced IkappaBalpha degradation preincubated for 1 hr followed by TNFalpha-stimulation and measured after 30 mins by NanoBiT cell-based immunoassay; conditions: time 1.5 hrs
How it was run: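 MCF-7 cells (50,000/well, seeded overnight) were preincubated 1 h with graded inhibitor concentrations, then stimulated with TNFα (50 ng per ml, 30 min). Digitonin lysis was followed by NanoBiT total IκBα immunoassay: a rabbit/mouse primary pair plus SmBiT/LgBiT-labelled secondaries for 90 min at 23 °C, then Nano-Glo substrate and luminescence read. IC50 was taken from the dose–response.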

[8] = test system: Primary mammary epithelial cell; test: Inhibition of IKK in human primary mammary epithelial cells assessed as reduction in TNFalpha-induced IkappaBalpha phosphorylation at serine 32 residue preincubated for 1 hr followed by TNFalpha-stimulation and measured after 10 mins by NanoBiT cell-based immunoassay; conditions: time 70.0 min
[9] = test system: MCF7; test: Inhibition of IKK in human MCF7 cells assessed as effect on TNFalpha-induced p65 expression at 10 uM preincubated for 1 hr followed by TNFalpha-stimulation and measured after 10 mins by NanoBiT cell-based immunoassay; conditions: time 70.0 min
[10] = test system: MCF7; test: Inhibition of IKK in human MCF7 cells assessed as reduction in TNFalpha-induced p65 phosphorylation at serine 536 residue at 10 uM preincubated for 1 hr followed by TNFalpha-stimulation and measured after 10 mins by NanoBiT cell-based immunoassay; conditions: time 70.0 min
[11] = test system: HeLa; test: Inhibition of IKK in human HeLa cells assessed as reduction in TNFalpha-induced IkappaBalpha phosphorylation at serine 32 residue preincubated for 1 hr followed by TNFalpha-stimulation and measured after 10 mins by NanoBiT cell-based immunoassay; conditions: time 70.0 min
[12] = test system: Ramos; test: Inhibition of IKK in human Ramos cells assessed as reduction in IL-1beta-induced IkappaBalpha phosphorylation at serine 32 residue preincubated for 1 hr followed by IL-1beta-stimulation and measured after 10 mins by NanoBiT cell-based immunoassay; conditions: time 70.0 min
[13] = test system: Primary mammary epithelial cell; test: Inhibition of IKK in human primary mammary epithelial cells assessed as reduction in IL-1beta-induced IkappaBalpha phosphorylation at serine 32 residue preincubated for 1 hr followed by IL-1beta-stimulation and measured after 10 mins by NanoBiT cell-based immunoassay; conditions: time 70.0 min
[14] = target: T1, Catenin beta-1 (Homo sapiens) (UniProt P35222); test: Induction of beta-catenin degradation in Wnt3a-stimulated HEK293 cells by NanoBiT cell-based immunoassay
T1 sequence (whole entry): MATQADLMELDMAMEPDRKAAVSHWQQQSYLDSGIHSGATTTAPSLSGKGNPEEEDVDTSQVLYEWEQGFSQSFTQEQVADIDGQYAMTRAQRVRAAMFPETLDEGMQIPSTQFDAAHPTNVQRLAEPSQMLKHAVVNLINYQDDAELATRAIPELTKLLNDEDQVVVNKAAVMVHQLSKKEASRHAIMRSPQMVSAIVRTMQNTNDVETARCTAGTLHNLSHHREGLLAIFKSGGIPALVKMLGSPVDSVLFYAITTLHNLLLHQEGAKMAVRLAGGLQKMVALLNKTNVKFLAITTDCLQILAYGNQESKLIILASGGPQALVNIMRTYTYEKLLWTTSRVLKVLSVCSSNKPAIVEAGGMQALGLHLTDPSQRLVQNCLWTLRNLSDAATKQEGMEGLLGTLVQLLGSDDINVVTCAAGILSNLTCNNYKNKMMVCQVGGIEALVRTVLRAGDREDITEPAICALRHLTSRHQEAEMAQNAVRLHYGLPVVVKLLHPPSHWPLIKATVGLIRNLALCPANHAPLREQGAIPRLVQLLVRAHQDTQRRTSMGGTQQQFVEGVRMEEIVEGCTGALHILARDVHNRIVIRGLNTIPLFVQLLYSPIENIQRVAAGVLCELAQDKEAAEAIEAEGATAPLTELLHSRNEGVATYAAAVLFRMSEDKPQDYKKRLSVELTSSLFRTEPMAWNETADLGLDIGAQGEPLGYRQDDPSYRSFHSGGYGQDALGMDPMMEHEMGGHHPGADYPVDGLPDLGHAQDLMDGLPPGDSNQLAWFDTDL

[15] = Effect on total STAT3 expression in human A-431 cells at 1 uM measured after 1 hr by NanoBiT cell-based immunoassay; type: toxicity; conditions: a-431, 1 h
How it was run: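 A431 cells, 50,000/well, were kept overnight in serum-free medium. […] Total STAT3 was measured by NanoBiT immunoassay after 20 min digitonin lysis (antibody mix 90 min, 23 °C; Nano-Glo luminescence). Means ± S.E.M., n = 3 technical replicates.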

[16] = target: Eukaryotic translation initiation factor 4E-binding protein 1 (Homo sapiens) (UniProt Q13541); test: Inhibition of 4E-BP1 in HEK293 cells assessed as reduction in insulin-induced 4E-BP1 phosphorylation at Ser65 residue by NanoBiT cell-based immunoassay
Chain of Eukaryotic translation initiation factor 4E-binding protein 1 (Homo sapiens) (Q13541 whole entry): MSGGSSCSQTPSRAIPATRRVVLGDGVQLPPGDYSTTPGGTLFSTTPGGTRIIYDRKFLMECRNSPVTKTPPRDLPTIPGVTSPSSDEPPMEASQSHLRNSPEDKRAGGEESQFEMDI

[17] = target: Eukaryotic translation initiation factor 4E-binding protein 1 (Homo sapiens) (UniProt Q13541); test: Inhibition of 4E-BP1 in human MCF7 cells assessed as reduction in insulin-induced 4E-BP1 phosphorylation at Ser65 residue by NanoBiT cell-based immunoassay
[18] = target: Small ribosomal subunit protein eS6 (Homo sapiens) (UniProt P62753); test: Inhibition of S6 ribosomal protein in HEK293 cells assessed as reduction in insulin-induced S6 phosphorylation at Ser235/236 residue by NanoBiT cell-based immunoassay
[19] = target: Small ribosomal subunit protein eS6 (Homo sapiens) (UniProt P62753); test: Inhibition of S6 ribosomal protein in HEK293 cells assessed as reduction in serum-induced S6 phosphorylation at Ser240/244 residue by NanoBiT cell-based immunoassay
[20] = target: Small ribosomal subunit protein eS6 (Homo sapiens) (UniProt P62753); test: Inhibition of S6 ribosomal protein in HEK293 cells assessed as reduction in insulin-induced S6 phosphorylation at Ser240/244 residue by NanoBiT cell-based immunoassay
[21] = target: Small ribosomal subunit protein eS6 (Homo sapiens) (UniProt P62753); test: Inhibition of S6 ribosomal protein in HEK293 cells assessed as reduction in serum-induced S6 phosphorylation at Ser235/236 residue by NanoBiT cell-based immunoassay
[22] = test system: MCF7; test: Inhibition of PI3K in human MCF7 cells assessed as reduction in insulin-induced AKT T308 phosphorylation preincubated for 1 hr followed by insulin stimulation and measured after 10 mins by NanoBiT cell-based immunoassay; conditions: time 70.0 min
[23] = test system: MCF7; test: Inhibition of PI3K in human MCF7 cells assessed as reduction in insulin-induced AKT S473 phosphorylation at 20 uM preincubated for 1 hr followed by insulin stimulation and measured after 10 mins by NanoBiT cell-based immunoassay; conditions: time 70.0 min
How it was run: (§1)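 MCF-7 cells, 50,000/well, were held overnight without serum. They were pretreated 1 h with 20 µM inhibitor, then given insulin (1 µM, 10 min). After 20 min digitonin lysis with protease/phosphatase inhibitors, AKT S473 phosphorylation (20) or total AKT (1) was read by NanoBiT immunoassay (antibody mix 90 min, 23 °C; Nano-Glo luminescence). Means ± S.E.M., n = 3 technical replicates.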

[24] = test system: MCF7; test: Inhibition of PI3K in human MCF7 cells assessed as reduction in insulin-induced AKT S473 phosphorylation preincubated for 1 hr followed by insulin stimulation and measured after 10 mins by NanoBiT cell-based immunoassay; conditions: time 70.0 min
How it was run: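 For this dose–response, serum-starved MCF-7 cells (50,000/well, overnight without serum) were pretreated 1 h with a concentration series of inhibitor, then stimulated with insulin (1 µM, 10 min). p-AKT S473 was measured by NanoBiT immunoassay: digitonin lysis 20 min, primary pair plus NanoBiT secondaries 90 min at 23 °C, Nano-Glo luminescence. IC50 was derived from the titration.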

[25] = test system: MCF7; test: Inhibition of PI3K in human MCF7 cells assessed as reduction in IGF1-induced AKT S473 phosphorylation preincubated for 1 hr followed by IGF1 stimulation and measured after 10 mins by NanoBiT cell-based immunoassay; conditions: time 70.0 min
[26] = Effect on total AKT expression in human MCF7 cells at 20 uM measured after 1 hr by NanoBiT cell-based immunoassay; type: toxicity; conditions: mcf7, 1 h; how it was run: as §1
[27] = target: T2, Retinoblastoma-associated protein (Homo sapiens) (UniProt P06400); test: Inhibition of RB protein in human MCF7 cells assessed as reduction in 17beta-estradiol-induced Rb phosphorylation at Ser807/811 residue by NanoBiT cell-based immunoassay
T2 sequence (whole entry): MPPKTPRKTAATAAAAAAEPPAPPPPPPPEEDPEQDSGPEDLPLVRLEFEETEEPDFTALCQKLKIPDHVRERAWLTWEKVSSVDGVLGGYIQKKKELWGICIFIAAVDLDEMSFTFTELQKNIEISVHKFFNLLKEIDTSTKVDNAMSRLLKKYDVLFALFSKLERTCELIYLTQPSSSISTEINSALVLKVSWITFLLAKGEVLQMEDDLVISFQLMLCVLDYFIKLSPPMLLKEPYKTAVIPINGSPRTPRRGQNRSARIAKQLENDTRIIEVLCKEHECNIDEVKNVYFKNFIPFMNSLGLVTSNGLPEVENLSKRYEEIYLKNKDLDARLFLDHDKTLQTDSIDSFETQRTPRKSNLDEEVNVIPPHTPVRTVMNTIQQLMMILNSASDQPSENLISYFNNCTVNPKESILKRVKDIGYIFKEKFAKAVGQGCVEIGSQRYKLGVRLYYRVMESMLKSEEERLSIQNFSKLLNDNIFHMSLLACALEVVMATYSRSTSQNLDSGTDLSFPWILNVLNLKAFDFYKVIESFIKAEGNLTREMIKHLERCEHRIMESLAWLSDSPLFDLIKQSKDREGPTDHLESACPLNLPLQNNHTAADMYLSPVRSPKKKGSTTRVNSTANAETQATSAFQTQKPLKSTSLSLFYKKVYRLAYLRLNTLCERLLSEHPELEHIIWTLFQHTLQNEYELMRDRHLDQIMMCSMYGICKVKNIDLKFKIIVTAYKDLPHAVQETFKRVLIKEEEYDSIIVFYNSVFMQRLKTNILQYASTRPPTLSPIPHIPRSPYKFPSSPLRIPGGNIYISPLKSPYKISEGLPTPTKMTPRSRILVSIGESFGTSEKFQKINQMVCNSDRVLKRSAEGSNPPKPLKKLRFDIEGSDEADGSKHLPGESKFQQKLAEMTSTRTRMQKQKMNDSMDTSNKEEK

[28] = target: T2, Retinoblastoma-associated protein (Homo sapiens); test: Inhibition of RB protein in human MCF7 cells assessed as reduction in 17beta-estradiol-induced Rb phosphorylation at Ser780 residue by NanoBiT cell-based immunoassay
[29] = target: T2, Retinoblastoma-associated protein (Homo sapiens); test: Inhibition of RB protein in human MCF7 cells assessed as reduction in EGF-induced Rb phosphorylation at Ser780 residue by NanoBiT cell-based immunoassay
[30] = target: T2, Retinoblastoma-associated protein (Homo sapiens); test: Inhibition of RB protein in human MCF7 cells assessed as reduction in EGF-induced Rb phosphorylation at Ser807/811 residue by NanoBiT cell-based immunoassay

SMILES: O=C(c1ccc(Nc2nccc(-c3cc4ccccc4s3)n2)cc1)N1CCC(N2CCCC2)CC1
inhibition [1]: Active
inhibition [2]: Active
inhibition [3]: Active
inhibition [4]: Active
inhibition [5]: Active
inhibition [6]: Active
inhibition [7]: Dose-Dependent Effect
inhibition [8]: Active
inhibition [9]: inactive
inhibition [10]: Active
inhibition [11]: Active
inhibition [12]: Active
inhibition [13]: Active

SMILES: O=C1Nc2ccccc2C12OCC1(CO2)COC2(OC1)C(=O)Nc1ccccc12 (centres undefined)
Activity [14]: Active

SMILES: N#CC[C@H](C1CCCC1)n1cc(-c2ncnc3[nH]ccc23)cn1 [RUXOLITINIB]
Activity [15]: Non-Toxic

SMILES: O=c1cc(N2CCOCC2)oc2c(-c3ccccc3)cccc12 [LY-294002]
inhibition [22]: Active
inhibition [23]: Active
inhibition [24]: Dose-Dependent Effect
inhibition [25]: Active
Activity [26]: Non-Toxic

Now from value to compound:

inhibition [16]: Active
inhibition [17]: Active
inhibition [18]: Active
inhibition [19]: Active
inhibition [20]: Active
inhibition [21]: Active
SMILES: CO[C@H]1C[C@@H]2CC[C@@H](C)[C@@](O)(O2)C(=O)C(=O)N2CCCC[C@H]2C(=O)O[C@H]([C@H](C)C[C@@H]2CC[C@@H](O)[C@H](OC)C2)CC(=O)[C@H](C)/C=C(\C)[C@@H](O)[C@@H](OC)C(=O)[C@H](C)C[C@H](C)/C=C/C=C/C=C/1C

inhibition [27]: Active
inhibition [28]: Active
inhibition [29]: Active
inhibition [30]: Active
SMILES: CCN(CC)C(=O)c1ccc(Nc2nc(OCC3CCCCC3)c3nc[nH]c3n2)cc1

inhibition [27]: Active
inhibition [28]: Active
inhibition [29]: Active
inhibition [30]: Active
SMILES: CC(=O)c1c(C)c2cnc(Nc3ccc(N4CCNCC4)cn3)nc2n(C2CCCC2)c1=O
